In ChEMBL document CHEMBL3853263, “Effect of intercalator and Lewis acid-base branched peptide complex formation: boosting affinity towards HIV-1 RRE RNA” (Medchemcomm, 2016):
The source made the active and inactive calls. No cut-off for these calls is given here. Numbered stars: 1 amine (or outer) side, 2 acyl side, 3 side chain; on linkers, the order of the positions; unused ones are H or OH. Side chains are listed from the residue outwards. Peptide text beside a SMILES is read from it. * marks the point of attachment. X2 = NCCCC[C@H](NC(=O)[C@@H](N)CCCCN)C(=O)N[C@@H](CCCCNC(=O)c1ccc(B(O)O)cc1)C(=O)*; X1 = NCCCC[C@H](N)C(=O)N[C@@H](CCCCNc1c2ccccc2nc2ccccc12)C(=O)*; X3 = NCCCC[C@H](N)C(=O)N[C@@H](CCCCNC(=O)c1ccc(B(O)O)cc1)C(=O)*; Benzoyl(4-B(OH)2) = O=C(c1ccc(B(O)O)cc1)*; Acridin9yl = c1ccc2c(*)c3ccccc3nc2c1; εLys = N[C@@H](CCCCN[*:1])C(=O)[*:2]

Assays:
[1] = system: Human immunodeficiency virus 1; assay: Binding affinity to HIV1 wild type 2-aminopurine-labeled RRE-2B RNA assessed as 1:1 binding stoichiometry between compound and RNA at 0.25 to 4 molar ratio of compound/RNA by Job plot method
[2] = system: Human immunodeficiency virus 1; assay: (§1) Antiviral activity against HIV1 NL4-3 infected in human U87 cells transfected with CD4/CXCR4 assessed as inhibition of viral replication preincubated for 1 hr followed by viral infection for 24 hrs and subsequent compound wash out and addition of additional compound measured at 72 hrs post infection by p24 assay; assay type: functional, cell-based, U-87MG ATCC; settings: for IC50: Human immunodeficiency virus 1, NL4-3, U-87 MG; for inhibition: U-87MG ATCC
In short: (§2)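 U87-CD4/CXCR4 cells are seeded at 1 x 10⁴/well and left to adhere overnight. Compounds come from 1 mM stocks in water, diluted in RPMI. Cells are pretreated for 1 h, then infected with NL4-3 (CXCR4-tropic) at MOI 0.01 for 24 h. Cells are PBS-washed and given fresh medium with more compound. p24 is quantified in supernatant at 72 h post-infection.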

[3] = system: Human immunodeficiency virus 1; assay: Binding affinity to HIV1 wild type [32P]-labeled RRE-2B RNA assessed as protection of RNA from RNase A-induced cleavage at 0.2 to 20 uM by footprinting method
In short: (§3)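 5'-³²P RRE-IIB (10 nM) plus unlabeled RRE-IIB (200 nM) is heated to 95 °C for 3 min and snap-cooled. It is incubated with peptide on ice for 4 h in 10 mM Tris pH 7, 100 mM KCl, 10 mM MgCl₂. Digestion is on ice for 1 h, with RNase T1 at 1 U or RNase A at 20 ng. Cleavage is stopped by precipitation, run on 12% PAGE with 7.5 M urea, and read by autoradiography.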

[4] = Cytotoxicity against HIV1 NL4-3 infected human U87 cells transfected with CD4/CXCR4 assessed as decrease in cell viability at 20 to 80 uM after 72 hrs by MTT assay; assay type: toxicity, cell-based; settings: u-87mg atcc
[5] = system: Human immunodeficiency virus 1; assay: as §1, with “replication at 40 uM” for “replication”, “assay relative to control” for “assay”; assay type: functional, U-87MG ATCC; settings: Human immunodeficiency virus 1, NL4-3, U-87 MG; in short: as §2
[6] = Binding affinity to HIV1 wild type [32P]-labeled RRE-2B RNA after 4 hrs by electrophoretic mobility shift assay; set-up: species or system Human immunodeficiency virus 1
In short: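 5'-³²P RRE-IIB (4 nM in 2x phosphate buffer, pH 7.0) is refolded at 95 °C for 3 min, then rt for 20 min. It is mixed 1:1 with peptide in water (final 0.001–10 µM) for 4 h at rt. Complexes are resolved by 10% native PAGE at 4 °C. Kd is the 50%-binding concentration from a sigmoidal fit of % RNA bound vs log[peptide]. Triplicates.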

[7] = system: Human immunodeficiency virus 1; assay: Binding affinity to HIV1 wild type [32P]-labeled RRE-2B RNA assessed as protection of RNA from RNase T1-induced cleavage by footprinting method; in short: as §3
[8] = system: Human immunodeficiency virus 1; assay: as §1, with “replication at 100 uM” for “replication”; assay type: functional, cell-based; settings: U-87MG ATCC; in short: as §2
[9] = Cytotoxicity against human U87 cells transfected with CD4/CXCR4 assessed as decrease in cell viability up to 100 uM after 24 hrs by MTT assay; assay type: toxicity, cell-based; settings: u-87mg atcc
In short: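 U87 CXCR4 cells are seeded at 1 x 10⁴/well and incubated overnight at 37 °C in 5% CO₂. They are treated with 100, 50 or 10 µM (final) compound for 24 h. Tetrazolium dye is added for 4 h, then solubilization/stop solution for 1 h. A570 is read and normalized to untreated cells set at 1.0.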

[10] = system: Human immunodeficiency virus 1; assay: as §1, with “replication at 10 uM” for “replication”, “assay relative to control” for “assay”; assay type: functional, U-87MG ATCC; settings: Human immunodeficiency virus 1, NL4-3, U-87 MG; in short: as §2

Row | Kd [6] | Compound | Activity [4] | inhibition [8] | Activity [9] | further results
1 | 60 nM | CC(C)C[C@H](NC(=O)[C@H](CCCCN)NC(=O)[C@H](CCCCNC(=O)[C@H](CCCCN)NC(=O)[C@H](CCCCN)NC(=O)[C@@H](N)CCCCNc1c2ccccc2nc2ccccc12)NC(=O)[C@H](CCCCN)NC(=O)[C@H](CCCCN)NC(=O)[C@@H](N)CCCCNc1c2ccccc2nc2ccccc12)C(=O)N[C@@H](CCCCNC(=O)c1ccc(B(O)O)cc1)C(=O)N[C@@H](Cc1ccc(O)cc1)C(N)=O (H-K(Acridin9yl)KKK([Lys-Lys-εLys-Acridin9yl])KLK(Benzoyl(4-B(OH)2))Y-NH2) | Non-Toxic | Active | Non-Toxic | Activity [1]: Active; IC50 [2]: 10100 nM; inhibition [2]: Dose-dependent effect; Activity [3]: Active; inhibition at 40 µM [5]: 90%; Activity [7]: Dose-dependent effect
2 | 70 nM | CC(C)C[C@H](NC(=O)[C@H](CCCCN)NC(=O)[C@H](CCCCNC(=O)[C@H](CCCCN)NC(=O)[C@H](CCCCNc1c2ccccc2nc2ccccc12)NC(=O)[C@@H](N)CCCCN)NC(=O)[C@H](CCCCN)NC(=O)[C@H](CCCCNc1c2ccccc2nc2ccccc12)NC(=O)[C@@H](N)CCCCN)C(=O)N[C@@H](CCCCNC(=O)c1ccc(B(O)O)cc1)C(=O)N[C@@H](Cc1ccc(O)cc1)C(N)=O (H-KK(Acridin9yl)KK([Lys-X1])KLK(Benzoyl(4-B(OH)2))Y-NH2) | Non-Toxic | Active | Dose-dependent effect | IC50 [2]: 7300 nM; inhibition [2]: Dose-dependent effect; inhibition at 10 µM [10]: 60%; inhibition at 40 µM [5]: 90%
3 | 140 nM | CC(C)C[C@H](NC(=O)[C@H](CCCCNc1c2ccccc2nc2ccccc12)NC(=O)[C@H](CCCCNC(=O)[C@H](CCCCN)NC(=O)[C@H](CCCCN)NC(=O)[C@@H](N)CCCCN)NC(=O)[C@H](CCCCN)NC(=O)[C@H](CCCCN)NC(=O)[C@@H](N)CCCCN)C(=O)N[C@@H](CCCCN)C(=O)N[C@@H](Cc1ccc(O)cc1)C(N)=O (H-KKKK([Lys-Lys-Lys])K(Acridin9yl)LKY-NH2) | – | Active | Non-Toxic | –
4 | 20 nM | CC(C)C[C@H](NC(=O)[C@H](CCCCN)NC(=O)[C@H](CCCCNC(=O)[C@H](CCCCN)NC(=O)[C@H](CCCCN)NC(=O)[C@@H](N)CCCCN)NC(=O)[C@H](CCCCN)NC(=O)[C@H](CCCCN)NC(=O)[C@@H](N)CCCCN)C(=O)N[C@@H](CCCCNc1c2ccccc2nc2ccccc12)C(=O)N[C@@H](Cc1ccc(O)cc1)C(N)=O (H-KKKK([Lys-Lys-Lys])KLK(Acridin9yl)Y-NH2) | Non-Toxic | Active | Non-Toxic | –
5 | 280 nM | CC(C)C[C@H](NC(=O)[C@H](CCCCNC(=O)[C@H](CCCCN)NC(=O)[C@H](CCCCN)NC(=O)[C@@H](N)CCCCN)NC(=O)[C@H](CCCCN)NC(=O)[C@H](CCCCN)NC(=O)[C@@H](N)CCCCN)C(=O)N[C@@H](CCCCNC(=O)c1ccc(B(O)O)cc1)C(=O)N[C@@H](CCCCNC(=O)c1ccc(B(O)O)cc1)C(=O)N[C@@H](Cc1ccc(O)cc1)C(N)=O (H-KKKK([Lys-Lys-Lys])LK(Benzoyl(4-B(OH)2))K(Benzoyl(4-B(OH)2))Y-NH2) | Non-Toxic | Active | Non-Toxic | –

Continued, compound first:

Row | Compound | Kd [6] | Activity [4] | inhibition [8] | Activity [9] | further results
6 | CC(C)C[C@H](NC(=O)[C@H](CC(C)C)NC(=O)[C@H](CCCCNC(=O)[C@H](CCCCN)NC(=O)[C@H](CCCCNC(=O)c1ccc(B(O)O)cc1)NC(=O)[C@@H](N)CCCCN)NC(=O)[C@H](CCCCN)NC(=O)[C@H](CCCCNC(=O)c1ccc(B(O)O)cc1)NC(=O)[C@@H](N)CCCCN)C(=O)N[C@@H](CCCCN)C(=O)N[C@@H](Cc1ccc(O)cc1)C(N)=O (H-KK(Benzoyl(4-B(OH)2))KK([Lys-X3])LLKY-NH2) | 660 nM | – | – | Non-Toxic | –
7 | CC(C)C[C@H](NC(=O)[C@H](CCCCN)NC(=O)[C@H](CCCCNC(=O)[C@H](CCCCNC(=O)c1ccc(B(O)O)cc1)NC(=O)[C@H](CCCCN)NC(=O)[C@@H](N)CCCCN)NC(=O)[C@H](CCCCNC(=O)c1ccc(B(O)O)cc1)NC(=O)[C@H](CCCCN)NC(=O)[C@@H](N)CCCCN)C(=O)N[C@@H](CCCCNC(=O)c1ccc(B(O)O)cc1)C(=O)N[C@@H](Cc1ccc(O)cc1)C(N)=O (H-KKK(Benzoyl(4-B(OH)2))K(X2)KLK(Benzoyl(4-B(OH)2))Y-NH2) | 120 nM | – | – | Non-Toxic | –
8 | NCCCC[C@H](NC(=O)[C@H](CCCCN)NC(=O)[C@@H](N)CCCCN)C(=O)NCCCC[C@H](NC(=O)[C@H](CCCCN)NC(=O)[C@H](CCCCN)NC(=O)[C@@H](N)CCCCN)C(=O)N[C@@H](CCCCNc1c2ccccc2nc2ccccc12)C(=O)N[C@@H](CCCCNc1c2ccccc2nc2ccccc12)C(=O)N[C@@H](CCCCN)C(=O)N[C@@H](Cc1ccc(O)cc1)C(N)=O (H-KKKK([Lys-Lys-Lys])K(Acridin9yl)K(Acridin9yl)KY-NH2) | – | Non-Toxic | Active | Non-Toxic | inhibition [2]: Dose-dependent effect; inhibition at 40 µM [5]: 90%
9 | CC(C)C[C@H](NC(=O)[C@H](CCCCNC(=O)c1ccc(B(O)O)cc1)NC(=O)[C@H](CC(C)C)NC(=O)[C@H](CCCCNC(=O)[C@H](CCCCN)NC(=O)[C@H](CCCCN)NC(=O)[C@@H](N)CCCCN)NC(=O)[C@H](CCCCN)NC(=O)[C@H](CCCCN)NC(=O)[C@@H](N)CCCCN)C(=O)N[C@@H](Cc1ccc(O)cc1)C(N)=O (H-KKKK([Lys-Lys-Lys])LK(Benzoyl(4-B(OH)2))LY-NH2) | 130 nM | – | – | Non-Toxic | –
10 | CC(C)C[C@H](NC(=O)[C@H](CCCCN)NC(=O)[C@@H](N)CCCCN)C(=O)NCCCC[C@H](NC(=O)[C@H](CC(C)C)NC(=O)[C@H](CCCCN)NC(=O)[C@@H](N)CCCCN)C(=O)N[C@@H](CCCCN)C(=O)N[C@@H](CCCCNC(=O)c1ccc(B(O)O)cc1)C(=O)N[C@@H](CCCCNC(=O)c1ccc(B(O)O)cc1)C(=O)N[C@@H](Cc1ccc(O)cc1)C(N)=O (H-KKLK([Leu-Lys-Lys])KK(Benzoyl(4-B(OH)2))K(Benzoyl(4-B(OH)2))Y-NH2) | 170 nM | – | – | Non-Toxic | –
11 | CC(C)C[C@H](NC(=O)[C@H](CCCCN)NC(=O)[C@@H](N)CCCCN)C(=O)NCCCC[C@H](NC(=O)[C@H](CC(C)C)NC(=O)[C@H](CCCCN)NC(=O)[C@@H](N)CCCCN)C(=O)N[C@@H](CC(C)C)C(=O)N[C@@H](CCCCN)C(=O)N[C@@H](CCCCNC(=O)c1ccc(B(O)O)cc1)C(=O)N[C@@H](Cc1ccc(O)cc1)C(N)=O (H-KKLK([Leu-Lys-Lys])LKK(Benzoyl(4-B(OH)2))Y-NH2) | 330 nM | – | – | Non-Toxic | –
12 | CC(C)C[C@H](NC(=O)[C@@H](N)CCCCN)C(=O)N[C@@H](CCCCN)C(=O)NCCCC[C@H](NC(=O)[C@H](CCCCN)NC(=O)[C@H](CC(C)C)NC(=O)[C@@H](N)CCCCN)C(=O)N[C@@H](CCCCN)C(=O)N[C@@H](CCCCN)C(=O)N[C@@H](CCCCNC(=O)c1ccc(B(O)O)cc1)C(=O)N[C@@H](Cc1ccc(O)cc1)C(N)=O (H-KLKK([Lys-Leu-Lys])KKK(Benzoyl(4-B(OH)2))Y-NH2) | 1430 nM | – | – | Non-Toxic | inhibition at 10 µM [10]: 40%
13 | CC(C)C[C@H](NC(=O)[C@H](CCCCNC(=O)[C@H](CCCCN)NC(=O)[C@H](CC(C)C)NC(=O)[C@@H](N)CCCCN)NC(=O)[C@H](CCCCN)NC(=O)[C@H](CC(C)C)NC(=O)[C@@H](N)CCCCN)C(=O)N[C@@H](CCCCN)C(=O)N[C@@H](CCCCNC(=O)c1ccc(B(O)O)cc1)C(=O)N[C@@H](Cc1ccc(O)cc1)C(N)=O (H-KLKK([Lys-Leu-Lys])LKK(Benzoyl(4-B(OH)2))Y-NH2) | 300 nM | – | – | Non-Toxic | –
14 | CC(C)C[C@H](NC(=O)[C@@H](N)CC(C)C)C(=O)N[C@@H](CCCCN)C(=O)NCCCC[C@H](NC(=O)[C@H](CCCCN)NC(=O)[C@H](CC(C)C)NC(=O)[C@@H](N)CC(C)C)C(=O)N[C@@H](CCCCN)C(=O)N[C@@H](CCCCNC(=O)c1ccc(B(O)O)cc1)C(=O)N[C@@H](CCCCN)C(=O)N[C@@H](Cc1ccc(O)cc1)C(N)=O (H-LLKK([Lys-Leu-Leu])KK(Benzoyl(4-B(OH)2))KY-NH2) | 210 nM | – | – | Non-Toxic | –
